Assay results: paper PMC2956778 (Biochemical and biophysical research communications, 2010)
Entries after “also recorded” stand apart in the source; their conditions may differ. Like-named read-outs stand apart in the source and are kept apart here.

How the values were obtained:
[1] = Membrane permeability assay; set-up: species or system rabbit
[2] = biological target: Ca2+-saturated CaM bound to RyR1 (skeletal SR vesicles) (Homo sapiens, UniProt P0DP23); test: [35S]CaM binding to skeletal SR vesicles; set-up: species or system rabbit; details: for Effect on [35S]CaM binding to SR vesicles: LPC effect probably an artefact (also decreased nonspecific binding)
[3] = system: microsomes from bovine brain cerebrum
[4] = system: complex between CaM and the peptide representing the CaM-binding domain of RyR1; details: cited from earlier work
[5] = biological target: RyR1 (skeletal SR vesicles) (Oryctolagus cuniculus, UniProt P11716); test: [3H]ryanodine binding to skeletal SR vesicles; set-up: species or system rabbit; details: for Effect on [3H]ryanodine binding: 50 μM free Ca2+
purified RyR1 = purified RyR1 (Oryctolagus cuniculus, UniProt P11716); test: Single channel recordings of purified RyR1 in planar lipid bilayers; format: biochemical, rabbit; details: for Ac1 / Ac2 / Ao1 / Ao2 / Po / τc1 / τc2 (lifetime of the second closed state) / τo1 / τo2 / No. of events: +1 μM SPC; for No. of events: 2 min recordings; for Single channel open probability (Po), representative recording: after 1 μM SPC cis
How it was run: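 Purified RyR1 from rabbit SR: CHAPS-solubilised, sucrose-gradient purified, reconstituted into phosphatidylcholine liposomes, fused cis into PE:PS:PC (5:3:2) n-decane bilayers. Symmetrical 0.25 M KCl, 20 mM K-HEPES pH 7.4, 22 μM free Ca²⁺ cis. Test compound added cis. For +CaM, 30 min room-temperature preincubation with 1 μM CaM, then 100 nM CaM cis. Recorded at ±35 mV, sampled 10 kHz, filtered 2 kHz, ≥2 min per condition. Dwell times fitted by maximum likelihood to exponential sums.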

[6] = system: microsomes from bovine brain cerebrum; test: Ca2+ release from brain microsomes; details: data not shown

Sequence of purified RyR1 (P11716 whole entry, the tested form may be a part): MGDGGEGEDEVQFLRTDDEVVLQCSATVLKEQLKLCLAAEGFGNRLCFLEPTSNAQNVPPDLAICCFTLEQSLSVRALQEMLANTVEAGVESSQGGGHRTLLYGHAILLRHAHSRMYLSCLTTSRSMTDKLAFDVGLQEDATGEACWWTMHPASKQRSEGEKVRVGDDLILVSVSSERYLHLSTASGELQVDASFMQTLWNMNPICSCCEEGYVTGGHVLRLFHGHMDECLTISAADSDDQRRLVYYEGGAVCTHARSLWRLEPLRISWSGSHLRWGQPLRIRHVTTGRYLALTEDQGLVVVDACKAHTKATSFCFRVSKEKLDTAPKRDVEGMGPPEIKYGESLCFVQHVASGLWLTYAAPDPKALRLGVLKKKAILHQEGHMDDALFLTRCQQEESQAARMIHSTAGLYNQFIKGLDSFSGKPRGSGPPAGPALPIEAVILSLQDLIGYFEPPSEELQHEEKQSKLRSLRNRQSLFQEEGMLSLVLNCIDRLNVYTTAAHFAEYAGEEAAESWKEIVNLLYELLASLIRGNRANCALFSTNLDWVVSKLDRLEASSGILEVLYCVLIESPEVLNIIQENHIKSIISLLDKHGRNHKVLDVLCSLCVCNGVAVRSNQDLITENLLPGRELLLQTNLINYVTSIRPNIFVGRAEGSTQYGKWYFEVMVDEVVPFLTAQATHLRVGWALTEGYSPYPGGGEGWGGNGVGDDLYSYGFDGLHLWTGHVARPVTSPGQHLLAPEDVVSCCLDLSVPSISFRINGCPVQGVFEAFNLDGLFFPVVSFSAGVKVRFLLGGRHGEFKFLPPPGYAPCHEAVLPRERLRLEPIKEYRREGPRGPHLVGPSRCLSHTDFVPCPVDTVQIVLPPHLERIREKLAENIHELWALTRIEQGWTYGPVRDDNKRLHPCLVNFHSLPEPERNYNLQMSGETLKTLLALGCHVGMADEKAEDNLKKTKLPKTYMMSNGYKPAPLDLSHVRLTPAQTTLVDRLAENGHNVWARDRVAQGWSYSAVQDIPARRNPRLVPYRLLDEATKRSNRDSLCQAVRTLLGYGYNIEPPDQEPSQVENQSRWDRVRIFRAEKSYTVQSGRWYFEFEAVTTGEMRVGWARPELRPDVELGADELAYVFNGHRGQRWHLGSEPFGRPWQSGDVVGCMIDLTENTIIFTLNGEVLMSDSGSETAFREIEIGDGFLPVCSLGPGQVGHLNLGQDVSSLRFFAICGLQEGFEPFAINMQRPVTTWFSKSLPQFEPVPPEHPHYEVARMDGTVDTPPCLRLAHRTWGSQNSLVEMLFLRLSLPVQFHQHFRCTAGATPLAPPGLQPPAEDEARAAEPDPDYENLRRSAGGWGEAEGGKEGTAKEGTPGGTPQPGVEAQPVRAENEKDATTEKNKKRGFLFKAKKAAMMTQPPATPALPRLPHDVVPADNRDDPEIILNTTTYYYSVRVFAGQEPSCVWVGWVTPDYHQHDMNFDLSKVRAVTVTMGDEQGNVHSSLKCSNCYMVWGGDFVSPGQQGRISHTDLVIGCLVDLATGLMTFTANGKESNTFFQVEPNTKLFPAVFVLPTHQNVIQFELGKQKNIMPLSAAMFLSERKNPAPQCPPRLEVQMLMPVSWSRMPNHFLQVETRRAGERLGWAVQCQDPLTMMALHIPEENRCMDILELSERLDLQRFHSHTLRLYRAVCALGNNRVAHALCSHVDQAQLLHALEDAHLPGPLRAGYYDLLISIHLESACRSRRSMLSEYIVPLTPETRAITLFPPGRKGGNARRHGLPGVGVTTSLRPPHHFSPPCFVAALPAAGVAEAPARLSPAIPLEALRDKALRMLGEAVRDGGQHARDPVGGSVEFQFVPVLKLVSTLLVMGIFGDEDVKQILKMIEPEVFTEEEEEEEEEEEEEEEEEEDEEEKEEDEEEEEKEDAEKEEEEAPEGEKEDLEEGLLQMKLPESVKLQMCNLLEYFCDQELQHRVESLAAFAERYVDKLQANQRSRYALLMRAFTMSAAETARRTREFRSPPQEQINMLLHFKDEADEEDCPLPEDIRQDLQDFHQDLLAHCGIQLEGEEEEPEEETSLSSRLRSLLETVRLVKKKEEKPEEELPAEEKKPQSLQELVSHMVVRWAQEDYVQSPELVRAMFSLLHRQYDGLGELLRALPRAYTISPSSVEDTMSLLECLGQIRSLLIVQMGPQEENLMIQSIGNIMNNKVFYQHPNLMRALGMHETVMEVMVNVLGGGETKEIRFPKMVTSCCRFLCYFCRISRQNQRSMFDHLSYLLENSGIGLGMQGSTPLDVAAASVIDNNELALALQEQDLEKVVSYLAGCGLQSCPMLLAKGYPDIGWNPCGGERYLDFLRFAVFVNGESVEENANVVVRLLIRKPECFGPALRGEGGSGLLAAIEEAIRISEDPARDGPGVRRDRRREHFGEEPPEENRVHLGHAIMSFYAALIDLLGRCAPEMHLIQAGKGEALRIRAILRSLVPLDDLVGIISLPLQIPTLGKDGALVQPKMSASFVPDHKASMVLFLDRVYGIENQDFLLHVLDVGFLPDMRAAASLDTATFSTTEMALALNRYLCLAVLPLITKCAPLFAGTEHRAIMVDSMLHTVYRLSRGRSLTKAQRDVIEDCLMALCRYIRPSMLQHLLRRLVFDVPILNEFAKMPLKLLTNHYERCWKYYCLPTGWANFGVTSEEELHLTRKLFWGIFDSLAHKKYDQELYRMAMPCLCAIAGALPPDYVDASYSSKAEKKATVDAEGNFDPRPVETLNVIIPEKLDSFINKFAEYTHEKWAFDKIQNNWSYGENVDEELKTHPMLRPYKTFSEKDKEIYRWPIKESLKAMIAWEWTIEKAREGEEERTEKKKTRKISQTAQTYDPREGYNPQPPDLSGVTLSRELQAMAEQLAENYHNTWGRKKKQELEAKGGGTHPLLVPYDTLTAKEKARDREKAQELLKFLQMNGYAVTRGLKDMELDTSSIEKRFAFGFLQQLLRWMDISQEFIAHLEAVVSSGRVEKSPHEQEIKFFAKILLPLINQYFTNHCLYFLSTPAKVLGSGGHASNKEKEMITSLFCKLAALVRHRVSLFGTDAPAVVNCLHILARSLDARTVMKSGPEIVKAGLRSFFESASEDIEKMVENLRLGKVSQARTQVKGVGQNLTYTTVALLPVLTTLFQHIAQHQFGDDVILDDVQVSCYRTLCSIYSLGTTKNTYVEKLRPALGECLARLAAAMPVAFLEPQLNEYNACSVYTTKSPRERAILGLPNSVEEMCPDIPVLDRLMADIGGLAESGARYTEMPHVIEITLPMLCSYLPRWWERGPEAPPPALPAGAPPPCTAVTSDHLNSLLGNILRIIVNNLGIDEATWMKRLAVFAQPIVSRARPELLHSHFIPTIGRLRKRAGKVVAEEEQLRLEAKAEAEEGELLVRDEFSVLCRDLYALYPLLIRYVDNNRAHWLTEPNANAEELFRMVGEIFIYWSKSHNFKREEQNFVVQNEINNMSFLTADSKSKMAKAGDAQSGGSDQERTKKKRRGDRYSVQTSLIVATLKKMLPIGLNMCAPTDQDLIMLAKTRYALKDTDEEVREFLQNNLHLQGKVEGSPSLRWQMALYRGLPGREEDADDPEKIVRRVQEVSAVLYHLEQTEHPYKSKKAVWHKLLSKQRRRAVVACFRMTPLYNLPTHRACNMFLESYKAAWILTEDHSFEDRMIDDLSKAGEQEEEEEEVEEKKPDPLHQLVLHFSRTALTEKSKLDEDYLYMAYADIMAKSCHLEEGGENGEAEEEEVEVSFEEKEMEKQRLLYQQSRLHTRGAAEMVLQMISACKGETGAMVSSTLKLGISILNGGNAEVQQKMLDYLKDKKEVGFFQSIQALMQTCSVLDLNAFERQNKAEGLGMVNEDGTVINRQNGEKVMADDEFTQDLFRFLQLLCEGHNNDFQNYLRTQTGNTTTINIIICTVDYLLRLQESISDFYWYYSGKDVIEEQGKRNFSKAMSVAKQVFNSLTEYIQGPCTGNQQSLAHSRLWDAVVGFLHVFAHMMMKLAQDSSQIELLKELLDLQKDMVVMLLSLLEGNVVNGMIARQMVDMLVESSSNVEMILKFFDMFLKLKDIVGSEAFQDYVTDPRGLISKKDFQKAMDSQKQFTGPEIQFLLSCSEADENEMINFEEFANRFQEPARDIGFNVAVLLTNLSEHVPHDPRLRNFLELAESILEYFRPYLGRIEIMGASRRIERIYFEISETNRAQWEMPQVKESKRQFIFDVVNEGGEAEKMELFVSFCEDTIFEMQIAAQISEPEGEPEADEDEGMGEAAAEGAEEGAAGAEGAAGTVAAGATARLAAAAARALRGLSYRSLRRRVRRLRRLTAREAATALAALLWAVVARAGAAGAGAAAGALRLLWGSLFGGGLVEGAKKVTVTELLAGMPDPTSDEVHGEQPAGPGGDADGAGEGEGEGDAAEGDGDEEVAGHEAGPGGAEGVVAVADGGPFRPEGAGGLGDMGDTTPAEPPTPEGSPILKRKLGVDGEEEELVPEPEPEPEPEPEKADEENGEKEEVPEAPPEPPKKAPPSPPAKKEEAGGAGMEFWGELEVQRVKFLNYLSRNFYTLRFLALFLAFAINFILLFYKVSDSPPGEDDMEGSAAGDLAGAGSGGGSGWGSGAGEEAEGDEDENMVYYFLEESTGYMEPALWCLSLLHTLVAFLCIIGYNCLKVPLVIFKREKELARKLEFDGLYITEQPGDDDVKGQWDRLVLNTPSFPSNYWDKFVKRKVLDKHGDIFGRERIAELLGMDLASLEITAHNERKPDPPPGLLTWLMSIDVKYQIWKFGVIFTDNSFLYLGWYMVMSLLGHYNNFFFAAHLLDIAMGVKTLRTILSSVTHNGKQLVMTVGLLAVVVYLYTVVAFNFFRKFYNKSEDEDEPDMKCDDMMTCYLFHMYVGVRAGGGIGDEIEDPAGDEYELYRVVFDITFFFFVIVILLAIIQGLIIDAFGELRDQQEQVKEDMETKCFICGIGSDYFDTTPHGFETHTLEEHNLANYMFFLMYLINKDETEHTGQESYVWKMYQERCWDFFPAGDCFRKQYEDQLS
Sequence of RyR1 (skeletal SR vesicles) (P11716 whole entry): as the sequence (P11716 whole entry, the tested form may be a part) above

**Q.** For `C[C@H](CCC(=O)NCCC[N+](C)(C)CCCS(=O)(=O)[O-])[C@H]1CC[C@H]2[C@@H]3[C@H](O)C[C@@H]4C[C@H](O)CC[C@]4(C)[C@H]3C[C@H](O)[C@]12C` [CHAPS], which “Effect on glucose permeability of SR vesicles” value (“Effect on glucose permeability” for short) ([1]; 1% CHAPS detergent) is on record?
**A.** Its value is “released a large amount of stored glucose”.

**Q.** Which “Effect on [35S]CaM binding to SR vesicles” value (“Effect on [35S]CaM binding” for short) [2] does the source give for `CCCCCCCC/C=C\CCCCCCCC(=O)OCC(O)COP(=O)(O)O` (centres unmarked) [LPA, oleoyl-lysophosphatidic acid] here?
**A.** The value was “ineffective”.

**Q.** And the “Effect on glucose permeability” value ([1]; 50 μM lysophospholipid)?
**A.** Its value is “do not disrupt the permeability barrier”.

**Q.** What about the “Ca2+ release from brain microsomes” value [3] of the same compound?
**A.** Its value is “released a large amount of Ca^2+”.

**Q.** Which “Effect on [35S]CaM binding” value [2] does the source give for `CCCCCCCC/C=C\CCCCCCCC(=O)OC[C@@H](O)COP(=O)([O-])OCC[N+](C)(C)C` [LPC, oleoyl-lysophosphatidylcholine] here?
**A.** The value was “decreased; also recorded: significantly decrease”.

**Q.** And the “Effect on glucose permeability” value ([1]; 50 μM lysophospholipid)?
**A.** The value was “do not disrupt the permeability barrier”.

**Q.** And the “Ca2+ release from brain microsomes” value [3]?
**A.** The value was “released a large amount of Ca^2+”.

**Q.** What about the “Effect in peptide binding experiments” value [4] of the same compound?
**A.** The value was “without action”.

**Q.** Which results are given for `CCCCCCCCCCCCC/C=C/[C@@H](O)[C@@H](N)COP(=O)(O)O` [S1P, D-erythro-sphingosine-1-phosphate]?
**A.** Effect on [3H]ryanodine binding ([5]; absence of CaM): minor inhibitory effect; Effect on [3H]ryanodine binding ([5]; presence of CaM): further decreased; Effect on [35S]CaM binding to SR vesicles [2]: ineffective; Effect on glucose permeability of SR vesicles ([1]; 50 μM lysophospholipid): do not disrupt the permeability barrier

**Q.** With `CCCCCCCCCCCCC/C=C/[C@@H](O)[C@@H](N)COP(=O)(O)OCC[N+](C)(C)C` [SPC, D-erythro-sphingosylphosphorylcholine] as the compound, how does the Ac1 (purified RyR1; 22 μM Ca2+) read?
**A.** Its Ac1 is 0.994 ± 0.003.

**Q.** What about the Ac2 (purified RyR1; 22 μM Ca2+) of the same compound?
**A.** Its Ac2 is 0.006 ± 0.003.

**Q.** What about the Ao1 (purified RyR1; 22 μM Ca2+) of the same compound?
**A.** The Ao1 was 0.81 ± 0.18.

**Q.** What about the Ao2 (purified RyR1; 22 μM Ca2+) of the same compound?
**A.** Its Ao2 is 0.19 ± 0.18.

**Q.** What about the Po (purified RyR1; 22 μM Ca2+) of the same compound?
**A.** Its Po is 0.24 ± 0.10.

**Q.** And the τc1 (purified RyR1; 22 μM Ca2+)?
**A.** Its τc1 is 1.07 ± 0.68 ms.

**Q.** And the “τc2 (lifetime of the second closed state)” value (purified RyR1; 22 μM Ca2+)?
**A.** Its value is 452 ± 140 ms.

**Q.** What about the τo1 (purified RyR1; 22 μM Ca2+) of the same compound?
**A.** Its τo1 is 0.24 ± 0.19 ms.

**Q.** What about the τo2 (purified RyR1; 22 μM Ca2+) of the same compound?
**A.** Its τo2 is 5.09 ± 3.32 ms.

**Q.** And the Ac1 (purified RyR1; 22 μM Ca2+ and 100 nM CaM)?
**A.** The Ac1 was 0.96 ±0.03.

**Q.** What about the Ac2 (purified RyR1; 22 μM Ca2+ and 100 nM CaM) of the same compound?
**A.** The Ac2 was 0.04 ± 0.03.

**Q.** What about the Ao1 (purified RyR1; 22 μM Ca2+ and 100 nM CaM) of the same compound?
**A.** Its Ao1 is 0.94 ± 0.05.

**Q.** And the Ao2 (purified RyR1; 22 μM Ca2+ and 100 nM CaM)?
**A.** Its Ao2 is 0.06 ± 0.05.

**Q.** And the Po (purified RyR1; 22 μM Ca2+ and 100 nM CaM)?
**A.** Its Po is 0.18 ± 0.09.

**Q.** And the τc1 (purified RyR1; 22 μM Ca2+ and 100 nM CaM)?
**A.** Its τc1 is 2.81 ± 1.66 ms.

**Q.** And the “τc2 (lifetime of the second closed state)” value (purified RyR1; 22 μM Ca2+ and 100 nM CaM)?
**A.** Its value is 619 ± 242 ms.

**Q.** What about the τo1 (purified RyR1; 22 μM Ca2+ and 100 nM CaM) of the same compound?
**A.** Its τo1 is 0.16 ± 0.12 ms.

**Q.** And the τo2 (purified RyR1; 22 μM Ca2+ and 100 nM CaM)?
**A.** The τo2 was 3.12 ± 2.10 ms.

**Q.** And the No. of events (purified RyR1; 22 μM Ca2+ and 100 nM CaM)?
**A.** The No. of events was 10,392 ±2633.

**Q.** And the No. of events (purified RyR1; 22 μM Ca2+)?
**A.** The No. of events was 9767 ± 1884.

**Q.** And the “Single channel open probability (Po), representative recording” value (purified RyR1; 100 nM CaM, control Po 0.15)?
**A.** Its value is 0.05.

**Q.** And the “Single channel open probability (Po), representative recording” value (purified RyR1; absence of CaM, control Po 0.51)?
**A.** The value was 0.16.

**Q.** What about the “Hill-slope of [3H]ryanodine binding dose-response” value ([5]; absence of CaM, oxidizing conditions (5 mM GSSG)) of the same compound?
**A.** The value was −2.9 ± 0.2.

**Q.** And the “Hill-slope of [3H]ryanodine binding dose-response” value ([5]; absence of CaM, reducing conditions (5 mM GSH))?
**A.** The value was −1.7 ± 0.04.

**Q.** What about the “Effect on [3H]ryanodine binding” value ([5]; presence of CaM) of the same compound?
**A.** The value was “did not significantly alter”.

**Q.** And the “Hill-slope of [35S]CaM displacement” value [2]?
**A.** Its value is 2.3 ± 0.7.

**Q.** And the “Effect on [35S]CaM binding” value [2]?
**A.** The value was “significantly decrease”.

**Q.** And the “Effect on glucose permeability” value ([1]; 50 μM lysophospholipid)?
**A.** Its value is “do not disrupt the permeability barrier”.

**Q.** And the “Ca2+ release from brain microsomes” value [3]?
**A.** Its value is “released a large amount of Ca^2+”.

**Q.** And the IC50 ([4]; read-out: IC50 in peptide binding assays)?
**A.** The IC50 was 19.4 ± 1.4 µM.

**Q.** Which “Ca2+ release from brain microsomes” value ([6]; 5 mM caffeine) does the source give for `Cn1c(=O)c2c(ncn2C)n(C)c1=O` [caffeine] here?
**A.** The value was “only had minor effects”.

**Q.** For `CC(C)[C@@]1(O)[C@@H](OC(=O)c2ccc[nH]2)[C@@]2(O)[C@@]3(C)C[C@]4(O)O[C@@]5([C@H](O)[C@@H](C)CC[C@]35O)[C@@]2(O)[C@@]14C` [ryanodine], which “Ca2+ release from brain microsomes” value ([6]; 1 μM ryanodine) is on record?
**A.** Its value is “only had minor effects”.
